Xi reactivation = activators of inactive X chromosome reactivation, primary screen, imaging, XiGFP fibroblasts, GFP high-content imaging, set 2; activation, % at 7.58 µM; 0.055% of 360,000 active; XiGFP mouse fibroblasts, % GFP-positive cells imaging, 3 d; cells co-treated with 5-aza-dC sensitizer; scaled so ellipticine positive control = 100%;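 active = mean normalized replicate activation at least 10% and every replicate at or above 10%; inconclusive = only one of the two criteria met; inactive = mean below 10% and not all replicates reach 10%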
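Material: XiGFP fibroblasts, SV40-immortalized. Buffer or medium: DMEM plus 5-aza-dC sensitizer. Compound: single concentration per compound, delivered by pin transfer. Times: 3 days compound exposure. Controls: ellipticine 6 µM.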
ABCB6 inh 2 = ABCB6 transporter inhibitors, primary screen, K562-ABCB6 cells, flow cytometry, MLPCN library; AID 602162, 2011; 0.19% of 360,000 active; fluorescence ratio to DMSO, % at 10 µM; ATP-binding cassette sub-family B member 6 (Homo sapiens), Q9NP58; K562-ABCB6 porphyrin accumulation, 1 h; hits give low values;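 active = fluorescence ratio to DMSO below 75%, the collection mean minus 3 SD; inconclusive = too few cells collected in the well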;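 also: signal is porphyrin accumulated inside mitochondria; lower ratio means ABCB6 inhibition with less porphyrin fluorescence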
Myeloid diff 2 = induction of myeloid progenitor differentiation, primary screen, cell-based, flow cytometry, MLPCN library; AID 624256, 2012; 1% of 360,000 active; ER-HoxA9 myeloid progenitors, lysozyme-GFP differentiation; calls only at 10 µM;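 active = normalized GFP-positive differentiation at or above the plate's own cutoff, the solvent-only control mean plus 3 SD; inconclusive = no clear call, values can overlap the other calls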;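 also: cells exposed to compound for four days before flow analysis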
A number is an active result; – = inactive; ? = inconclusive; · = no result given; + = active, no number. The sample as a whole holds a higher share of hits than the screen did.

SMILES	Xi reactivation	ABCB6 inh 2	Myeloid diff 2
COc1ccccc1-[n+]1c(C)cc(/C=C2\Sc3ccccc3N2C)cc1C	101.2	–	·
C[C@H]1CN([C@@H](C)CO)C(=O)c2cccc(NC(=O)C3CCOCC3)c2O[C@H]1CN(C)Cc1ccc(C(=O)O)cc1	–	·	·
CCC(=O)Nc1ccc(C(=O)NNC(=O)C(c2ccccc2)c2ccccc2)cc1	–	–	–
CC1(C(=O)NS(=O)(=O)c2ccc(Br)cc2)CCN1C(=O)C1(c2ccccc2)CC1 (stereo not given)	–	–	–
Cc1ccccc1S(=O)(=O)N1CC[C@@H]2[C@H](CO)Nc3ccc(-c4ccccc4F)cc3[C@@H]21	–	·	·
COc1ccccc1NC(=O)c1ccc(NC(=O)CSc2nncn2C)cc1	–	–	–
COc1ccc(CCNC(=O)c2cc(C3CC3)nc3c2cnn3C(C)C)cc1OC	–	–	+
Cc1cc(C)nc(NC(=O)/C=C/c2ccccc2Cl)n1	·	–	+
Nc1ccc(-n2c(N)c(C(=O)NCc3ccc4c(c3)OCO4)c3nc4ccccc4nc32)cc1	·	–	?
O=C(Nc1ccc(S(=O)(=O)Nc2nccs2)cc1)c1nn(-c2ccccc2)ccc1=O	–	–	–
CCCC#Cc1cnc2c(c1)C(=O)N([C@@H](C)CO)C[C@H](C)[C@@H](CN(C)S(=O)(=O)c1cccc(OC)c1)O2	–	·	·
COC(=O)CN(C#N)c1nc(N(C)C)nc(N(C)C)n1	–	–	–
COc1ccc(CN2C(=NC(=O)C3CC3)SC3CS(=O)(=O)CC32)cc1OC (stereo not given)	–	–	+
CO/N=C\CC(=O)Nc1ccc(Cl)cc1Cl	–	–	+
Cc1ccccc1NC(=O)c1nc(S(C)(=O)=O)ncc1Cl	–	–	?
CC=Cc1ccc2n(c1=O)C[C@H]1[C@H](CO)[C@@H](C(=O)N3CCc4ccccc4C3)N(C(=O)COC)[C@@H]21 (mixture of isomers)	–	·	·
COc1cc(/C=C2\COC/C(=C\c3ccc(O)c(OC)c3)C2=O)ccc1O	–	–	?
COc1ccc(-[n+]2c(C)cc(/C=C3\Sc4ccccc4N3C)cc2C)cc1	178.6	–	·
CC(C)NC(=O)Nc1ccc2c(c1)C(=O)N([C@H](C)CO)C[C@@H](C)[C@@H](CN(C)C(=O)C1CCCCC1)OCCCC[C@@H](C)O2	–	·	·
C[C@@H]1CN([C@H](C)CO)C(=O)c2cc(NS(C)(=O)=O)ccc2O[C@H]1CN(C)S(=O)(=O)c1ccc(F)cc1	–	·	·
CC1Cc2cc(-c3csc(NC(=O)Cc4ccccc4)n3)ccc2N1S(C)(=O)=O (stereo not given)	·	–	+
C[C@@H](O)C#Cc1cnc2c(c1)C(=O)N([C@@H](C)CO)C[C@H](C)[C@@H](CN(C)C(=O)Nc1ccc(C(F)(F)F)cc1)O2	–	·	·
CN1CCN(c2ccc(NS(=O)(=O)c3ccc(Cl)cc3)cn2)CC1	–	–	+
CCC(=O)N1C[C@@H](C)[C@@H](OC)CN(C)C(=O)c2ccc(NC(=O)c3ccno3)cc2OC[C@@H]1C	–	·	·
Cc1cc(C)cc(NC(=O)CCC(=O)Nc2nnc(C(C)C)s2)c1	–	–	+
SMILES	Xi reactivation	ABCB6 inh 2	Myeloid diff 2
COc1ccc(C2NCCc3c2[nH]c2ccccc32)cc1CN1CCc2cc(OC)c(OC)cc2C1C (stereo not given)	·	–	–
Nc1nc(Nc2ccccc2)sc1C(=O)c1ccccc1	–	–	–
CCCNC(=O)N[C@H]1C=C[C@H](CC(=O)NC2CCCCC2)O[C@H]1CO	–	·	·
C[C@H]1CN([C@@H](C)CO)C(=O)c2cc(C#CC3CC3)cnc2O[C@@H]1CN(C)Cc1ccccn1	–	·	·
CC(=O)Nc1ccc2c(c1)C(=O)N(C)[C@H]1CC[C@H](CC(=O)Nc3ccc(Cl)cc3)O[C@@H]1CO2	–	·	·
Cc1ccc(S(=O)(=O)Nc2ccc(N3CCN(C)CC3)nc2)cc1	–	–	+
C[C@@H]1CN([C@H](C)CO)C(=O)c2cc(NS(=O)(=O)c3ccc(F)cc3)ccc2O[C@@H](C)CCCCO[C@H]1CN(C)Cc1ccccc1	–	·	·
O=c1cc(N2CCN(c3ccccc3)CC2)[nH]c(=O)n1Cc1ccc(F)cc1	–	–	+
CC1=Nc2ccccc2/C1=C/c1c(C)[nH]c2ccccc12	·	–	+
CC(C)N1CCc2c(sc(NC(=O)c3ccc4ccccc4c3)c2C(N)=O)C1	99.2	–	?
C[C@H](CO)N1C[C@H](C)[C@@H](CN(C)S(=O)(=O)c2cn(C)cn2)Oc2c(NC(=O)CCCN(C)C)cccc2C1=O	–	·	·
CCN(Cc1ccccc1)C(=O)c1cccc(S(=O)(=O)N2CCN(c3ccccc3)CC2)c1	–	–	+
Cc1noc(C)c1NC(=O)Nc1ccc2c(c1)C(=O)N([C@H](C)CO)C[C@H](C)[C@@H](CN(C)C)OCCCC[C@H](C)O2	–	·	·
Cc1noc(C)c1NC(=O)Nc1ccc2c(c1)C(=O)N([C@@H](C)CO)C[C@@H](C)[C@@H](CN(C)C(=O)Nc1cccc3ccccc13)O2	–	·	·
Cc1ccc(S(=O)(=O)Nc2ccc3c(c2)C(=O)N(C)[C@@H]2CC[C@H](CC(=O)NCCc4ccncc4)O[C@@H]2CO3)cc1	–	·	·
Cc1nonc1NC(=O)CSc1nc2c(C)cccc2cc1C#N	65	–	+
O=C(c1cccs1)N1CCCC(c2nc3c(nnn3Cc3cccc(Cl)c3)c(=O)[nH]2)C1 (stereo not given)	–	–	–
Cc1noc(C)c1NC(=O)N(C)C[C@@H]1Oc2ccc(NC(=O)C3CC3)cc2CC(=O)N([C@H](C)CO)C[C@@H]1C	–	·	·
CCOC(=O)c1ccc(NC(=O)c2ncn3c2C(=O)NC[C@H]3C)cc1	–	–	–
Nc1ccccc1Nc1ccccc1	·	–	+
COC(=O)c1cc(-n2cccc2)ccc1N1CCOCC1	–	–	–
Cc1ccnc(NS(=O)(=O)c2ccc(NC(=O)Cc3ccccc3)cc2)n1	–	–	–
COc1ccc(NC(=O)Nc2ccc3c(c2)[C@H]2C[C@@H](CC(=O)N4CCN(C)CC4)O[C@H](CO)[C@H]2O3)cc1	–	·	·
CCC(=O)N1CC(=O)N2[C@H](CO)[C@H](c3ccc(C#Cc4cccc(F)c4)cc3)[C@H]2C1	–	·	·
C[C@@H]1CCCCO[C@H](CN(C)S(=O)(=O)c2ccc(Cl)cc2)[C@@H](C)CN([C@@H](C)CO)C(=O)c2cc(NC(=O)Nc3ccccc3)ccc2O1	–	·	·
SMILES	Xi reactivation	ABCB6 inh 2	Myeloid diff 2
Cc1nc2c(C(=O)N3CCN(c4ccccn4)CC3)cnn2c(C)c1Cc1cccc(Cl)c1	·	–	–
COCCNC(=O)c1cc(-c2ccc(-c3ccccc3)cc2)nc2ccccc12	–	–	+
O=C(c1ccccc1)c1c2c(cc3sc4ccccc4[n+]13)-c1cccc3cccc-2c13	73	–	?
COc1ccc(CC(=O)NCCc2ccc(S(N)(=O)=O)cc2)cc1	·	–	–
CC1CC(NC(=O)c2c(O)nc3sccn3c2=O)CC(C)(C)C1 (stereo not given)	–	–	+
Cc1cc(NC(=O)CS(=O)(=O)c2cn(Cc3ccccc3Cl)c3ccccc23)no1	·	–	+
CCCNC(=O)C[C@H]1CC[C@@H]2[C@@H](COc3ccc(NC(=O)NCC)cc3C(=O)N2C)O1	–	·	·
O=C(NCCc1ccncc1)[C@@H]1[C@@H](CO)[C@@H]2Cn3c(ccc(-c4cccc(F)c4)c3=O)[C@H]1N2	–	·	·
CCC(C)Sc1cc(-c2nc3cc(C)ccn3c2NC2CCCCC2)ccc1OC (stereo not given)	–	–	+
COc1ccc2c(c1)[C@H]1[C@H](CO2)[C@H](c2ccccc2)[C@]2(C)C(=O)Nc3ccc(C)cc3C(=O)N12	–	–	–
COc1ccc(-c2nc(N)ncc2-c2ccccc2)c(O)c1	–	–	–

Screens as filed in PubChem.
